This is a sample that favours compounds with a hit; in the whole collection about 2.5% have one here.
PRMT1 FP inh = blocks human protein arginine methyltransferase 1 | AID 652257 | recombinant PRMT1, activity-based probe fluorescence polarization | inhibition, % at 2.79 µM | 370,000 compounds, 1.3% hits;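 active means inhibition above about 21% made by adding two undisclosed values, limit read from the data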
E coli Lon inh = E. coli protease La inhibition. P0A9M0. purified E. coli Lon protease, fluorescence polarization. inhibition, % at 7.94 µM. 360,000 compounds, 0.42% hits. AID 602123; in the data active means inhibition above about 13%, passing the limit was not always enough
GSTO1 counter = blocks human GSTO1 in RBBP9 counter-screen. P78417. recombinant GSTO1, activity-based probe fluorescence polarization. inhibition, % at 5.96 µM. 300,000 compounds, 1.1% hits. AID 1974;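 active means inhibition above the campaign mean inhibition plus 3 SD, cut at about 35% in these data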
TDP2 absorb = blocks human TDP2 phosphodiesterase activity | 370,000 compounds, 0.34% hits | inhibition, % at 12.8 µM | recombinant TDP2, T5PNP hydrolysis, p-nitrophenol absorbance 415 nm;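 active means inhibition above the mean of all tested compounds plus 3 SD, set per campaign, cut at about 25% in these data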
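Incubation: 2 h at 37 °C; Test system: recombinant human TDP2; Quantity: enzyme 120 nM; Read-out basis: percent inhibition; Medium: 50 mM Tris-HCl pH 7.5 with Mg2+, KCl, DTT, BSA; Repeats: single replicate; Compound: 12.8 µM single point, 1% DMSO; Signal: epi absorbance; Reagent: 5 mM T5PNP chromogenic substrate; Benchmarks: no-enzyme high, DMSO-plus-enzyme low.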
PAD4 FP inh = blocks human protein arginine deiminase 4; 330,000 compounds, 0.41% hits; AID 485272; recombinant PAD4, RCA probe fluorescence polarization; inhibition, % at 6.36 µM;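 active means percent inhibition above a cutoff equal to the mean of all tested compounds plus 3 SD, cut at about 15% in these data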
Target sequence (Q9UM07 whole entry, looked up): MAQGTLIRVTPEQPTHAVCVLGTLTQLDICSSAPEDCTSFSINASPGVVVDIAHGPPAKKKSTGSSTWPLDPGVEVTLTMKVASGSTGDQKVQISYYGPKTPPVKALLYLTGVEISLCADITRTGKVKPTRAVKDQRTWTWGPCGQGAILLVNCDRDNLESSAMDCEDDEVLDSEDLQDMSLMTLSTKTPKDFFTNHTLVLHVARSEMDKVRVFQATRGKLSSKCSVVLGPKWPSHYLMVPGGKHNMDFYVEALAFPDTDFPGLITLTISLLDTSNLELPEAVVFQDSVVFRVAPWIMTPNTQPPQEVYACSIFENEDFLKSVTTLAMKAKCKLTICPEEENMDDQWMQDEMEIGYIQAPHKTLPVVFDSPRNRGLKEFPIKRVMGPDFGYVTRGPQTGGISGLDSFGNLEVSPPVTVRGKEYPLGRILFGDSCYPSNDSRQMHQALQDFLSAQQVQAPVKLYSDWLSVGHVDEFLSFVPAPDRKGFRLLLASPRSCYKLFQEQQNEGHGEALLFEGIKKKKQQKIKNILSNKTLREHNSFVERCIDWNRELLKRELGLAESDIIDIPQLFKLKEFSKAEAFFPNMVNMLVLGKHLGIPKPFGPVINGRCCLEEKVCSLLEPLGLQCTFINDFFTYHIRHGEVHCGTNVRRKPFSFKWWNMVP
A number is an active result; i = inactive; nt = no result given.

SMILES	PRMT1 FP inh	E coli Lon inh	GSTO1 counter	TDP2 absorb	PAD4 FP inh
CC[C@@H](CCC(=O)N(c1ccccc1)c1ccccc1)c1ccc(C)cc1	i	nt	nt	i	nt
COC(=O)[C@]12C[C@H](CC(=O)NCc3cccs3)C(=O)N(Cc3ccco3)C1=C[C@H](COCc1ccccc1)O[C@@H]2C	i	nt	nt	i	nt
COc1ccc(S[C@]2(C(=O)N3CCN(C(C)=O)CC3)CC(=O)N[C@@H]2c2ccc(OC)cc2)cc1	i	nt	nt	i	nt
O=C1C(Cl)=C(N2CCOCC2)C(=O)N1c1cccc(Cl)c1	22	i	i	i	i
S=c1[nH]nc(-c2cc3c(s2)-c2ccccc2CC3)o1	22	i	i	i	i
O=C(CCCCl)Nc1c2c(nn1-c1ccccc1)CSC2	23	i	i	i	i
O=C1NC(=O)/C(=C\c2ccc(O)cc2O)S1	i	i	63	i	i
CC1CCCN(Cc2c(O)ccc3c2O/C(=C\c2ccco2)C3=O)C1 (stereo unspecified)	22	i	i	i	i
CC(C)[C@@H](CO)N1Cc2nnn(Cc3ccccc3)c2-c2ccccc2S1(=O)=O	i	nt	nt	i	nt
CCOc1ccc2nc(SC3CC(=O)N(c4ccccc4)C3=O)sc2c1 (stereo unspecified)	nt	i	i	nt	i
O=c1cc(-c2ccccc2)oc2cc(O)c(O)c(O)c12	i	i	nt	i	i
O=C(NCc1ccc(F)c(F)c1)C1CCCN(c2nc3ccccc3o2)C1 (stereo unspecified)	i	nt	nt	i	nt
O=S1(=O)CC2c3ccc(F)cc3CN2CN1Cc1ccccc1 (stereo unspecified)	i	nt	nt	i	nt
O=C(CSc1ccc2c(c1)OCCO2)NCc1ccco1	22	i	i	i	i
c1ccc(CNC2CCC23CCC(c2ccccc2)CC3)cc1 (stereo unspecified)	i	nt	nt	i	nt
COC(=O)C1CSC(C(=O)OC)N1C(=O)Nc1ccccc1 (stereo unspecified)	24.1	i	i	i	i
CN1CC=C2C(C#N)=C(N)C(C#N)(C#N)[C@H](c3cccs3)[C@H]2C1	nt	109.0	i	nt	i
O=C1C2C3C=CC(C3)C2C(=O)N1c1ccc2c(c1)OCO2 (stereo unspecified)	i	i	i	i	i
Cc1ccc(-c2ccc(C(=O)O)[nH]2)cc1	i	i	i	i	i
CC(=O)Nc1cc(OC(C)=O)c2nonc2c1OC(C)=O	59	i	89	98	83
Oc1ccccc1/C=N/Nc1cc(N2CCCC2)nc(N2CCCC2)n1	i	i	73.1	i	i
O=[N+]([O-])c1ccc(S(=O)(=O)c2ccccc2)nc1	29	i	i	i	i
C[C@@H]1CN(c2ccc(N3CCN(C(=O)OC(C)(C)C)C[C@H]3C)cc2C#N)CCN1Cc1ccccc1	i	nt	nt	i	nt
Cc1ccc(NC(=S)NNC(=S)Nc2cccc(C(F)(F)F)c2)cc1	i	i	38	i	i
COc1ccc(S(=O)(=O)N2CCC(C(=O)NCCC(=O)NCc3ccncc3)CC2)cc1	i	i	i	i	i
SMILES	PRMT1 FP inh	E coli Lon inh	GSTO1 counter	TDP2 absorb	PAD4 FP inh
O=C(/C=C/c1ccc(-c2ccccc2[N+](=O)[O-])o1)c1ccc(Br)cc1	i	i	i	i	i
Cc1c(C)c2ccc(OCC(=O)Nc3ccc(S(N)(=O)=O)cc3)c(C)c2oc1=O	i	i	i	i	i
O=C(Nc1nc(Cc2ccccc2)c(-c2ccccc2)n1Cc1ccccc1)c1ccccc1	i	nt	nt	i	nt
CCOC(=O)c1cccc(NC(=S)NC(=O)c2cccnc2)c1	22	i	i	i	i
COC(=O)[C@]12C[C@H](CC(=O)NCCCN3CCCC3=O)C(=O)N(Cc3ccco3)C1=C[C@H](C(C)C)O[C@@H]2C1CC1	i	nt	nt	i	nt
Cc1cc(Cl)cc2sc(=S)[nH]c12	22	i	nt	i	nt
CCOc1ccc(N(C)c2ccc(/C=C3/SC(=S)NC3=O)cc2)cc1	i	i	i	i	i
O=C(c1ccco1)c1coc2c1cc(O)c1ccccc12	i	i	43	i	i
O=C(CNc1cccc(S(=O)(=O)N2CCOCC2)c1)Nc1ccc(C(F)(F)F)cc1	i	i	i	i	i
Cc1ccc(NC(=O)COC(=O)CCc2c[nH]c3ccccc23)cc1	i	i	nt	i	nt
CC(=O)NC1Sc2ccccc2N=C1c1ccccc1 (stereo unspecified)	26	i	i	i	i
Cc1oc2cc(O)ccc2c(=O)c1Oc1ccc2ccccc2c1	i	i	37	i	i
CC(=O)c1ccc(NC(=O)CSc2nnc(-c3ccco3)c(-c3ccco3)n2)cc1	73.3	i	35.3	i	i
COc1cc(SC)ccc1C(=O)Nc1ccon1	24	i	i	i	i
Cc1nc2ccccc2c(=O)n1/N=C/c1ccc(O)cc1O	i	i	i	i	i
CCCCCC[C@@H](CC)CN(C(=O)Oc1ccccc1)c1ccccc1	i	nt	nt	i	nt
O=C(CCc1nc2ccccc2[nH]1)Nc1ccc(F)cc1	i	i	i	i	i
Cc1oc2cc(O)ccc2c(=O)c1Oc1ccc(F)cc1	i	i	i	i	i
COc1cccc(CNC(=O)Cn2ccc3cc(S(=O)(=O)N4CCCCCC4)ccc32)c1	i	i	i	i	i
COc1ccc(-n2c(Cc3cccs3)nnc2SCC(=O)Nc2cccc3ccccc23)cc1	i	nt	nt	i	nt
CCOC(=O)N1CCN(C(=O)C[C@H]2C(=O)N(CCCOC)C3=CCCC[C@@]32C(=O)OCC)CC1	i	nt	nt	i	nt
COc1ccc(S[C@]2(C(=O)N3CCN(c4ncccn4)CC3)CC(=O)N(C(=O)c3ccccc3)[C@@H]2c2ccc(OC)cc2)cc1	24	nt	nt	i	nt
CCn1c(NCc2ccccc2Cl)nc2ccccc21	i	i	36	i	i
Cc1c(NC(=O)CN2CCN(c3ccc(O)cc3)CC2)c(=O)n(-c2ccccc2)n1C	23	i	i	i	i
O=C(NC(CC1=CCCCC1)c1ccc2ccccc2c1)C(F)(F)F (stereo unspecified)	i	nt	nt	i	nt
SMILES	PRMT1 FP inh	E coli Lon inh	GSTO1 counter	TDP2 absorb	PAD4 FP inh
CCCCCC(=O)NC1CCCCN(Cc2cccc(Cl)c2)C1=O (stereo unspecified)	i	nt	nt	i	nt
O=C(COC(=O)c1ccc([N+](=O)[O-])s1)NCc1ccccc1	i	i	42	i	i
CC(C)CN(CCNC(=O)CN1N=C(c2ccc(Cl)cc2)CCC1=O)CC(C)C	i	i	i	i	i
C[C@H]1CN([C@@H](C)CO)C(=O)CCCn2nncc2CO[C@@H]1CN(C)S(=O)(=O)c1ccc(-n2cccn2)cc1	i	i	nt	i	nt
O=C(/C=C/c1ccc(-c2ccccc2)o1)c1ccccc1	24.6	i	i	i	i
O=C(NC1CCCCN(Cc2ccc(Cl)cc2)C1=O)C(c1ccccc1)c1ccccc1 (stereo unspecified)	i	nt	nt	i	nt
CCC(C)C(=O)Nc1cc(C(=O)OC)ccc1C(=O)OC (stereo unspecified)	nt	i	i	nt	i
CCc1nc2sc3c(c2c(=O)n1NC(=O)CCl)CCCC3	i	i	58	i	i
CCn1cc(C(=O)N[C@H](C(=O)NC(C)(C)CO)C(C)C)c(=O)c2cc3c(cc21)OCO3	i	i	i	25	i

Screening results deposited in PubChem by The Scripps Research Institute Molecular Screening Center.
